One test deals with SMMC-7721. Nature of the test: Cytotoxicity against human SMMC7721 cells after 48 hrs by MTT assay. The test is classed as functional, cell-based. The settings on record: SMMC-7721, 48 h. An outline of the steps: (§1)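 Cells grown in RPMI-1640 with 10% FBS, 37 °C, 5% CO2. Seeded at 2 × 10^3 cells per well and left 12 h. Compounds added in DMSO at various concentrations for 48 h. MTT (1 mg/mL in PBS) then added for 4 h at 37 °C. Formazan dissolved in DMSO and absorbance read.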

The next test has as its system DU-145. The test is described as follows: Cytotoxicity against human DU145 cells after 48 hrs by MTT assay. It is filed as functional, cell-based. The note with it: DU-145, 48 h. The gist of the method:
as §1

Test [1] concerns Plasmodium falciparum. Nature of the test: Antiplasmodial activity against drug-sensitive Plasmodium falciparum 3D7 assessed as parasitaemia after 72 hrs using SYBR Green 1 staining by fluorescence method. It is filed as functional, organism-based. The settings on record: 3D7, 72 h. An outline of the steps:
(§2)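 Blood-stage P. falciparum cultures at 0.2% parasitemia, 2% hematocrit, given serially diluted compound in quadruplicate; 72 h at 37 °C. Lysis buffer with SYBR Green I (0.2 μL/mL) added, 1 h in dark, then relative fluorescence read. IC50 by nonlinear regression of logistic dose-response curves.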

The subject of a further test is MCF7. Nature of the test: Cytotoxicity against human MCF7 cells after 48 hrs by MTT assay. The settings on record: MCF7, 48 h. It is filed as functional, cell-based. An outline of the steps:
as §1

A further test deals with A549. Nature of the test: Cytotoxicity against human A549 cells after 48 hrs by MTT assay. It is filed as functional, cell-based. The settings on record: A549, 48 h. An outline of the steps:
as §1

Another test relates to MDA-MB-231. Nature of the test: Cytotoxicity against human MDA-MB-231 cells after 48 hrs by MTT assay. The settings on record: MDA-MB-231, 48 h. The test is classed as functional, cell-based. An outline of the steps: as §1
In another test the test system is SW1990. Nature of the test: Cytotoxicity against human SW1990 cells after 48 hrs by MTT assay. The settings on record: SW1990, 48 h. The test is classed as functional, cell-based. An outline of the steps: as §1
The subject of another test is HeLa. The test is described as follows: Cytotoxicity against human HeLa cells after 48 hrs by MTT assay. The test is classed as functional, cell-based. The gist of the method: as §1
Test [2] concerns Plasmodium falciparum. Nature of the test: Antiplasmodial activity against multidrug-resistant Plasmodium falciparum Dd2 assessed as parasitaemia after 72 hrs using SYBR Green 1 staining by fluorescence method. It is filed as functional, organism-based. The settings on record: Dd2, 72 h. The gist of the method: as §2
In another test the test system is NCI-H460. The test is described as follows: Cytotoxicity against human NCI-H460 cells after 48 hrs by MTT assay. It is filed as functional, cell-based. The note with it: NCI-H460, 48 h. An outline of the steps: as §1

Consider `CC(=O)c1nc(C(=O)NCCc2c[nH]c3ccccc23)cc2c1[nH]c1ccccc12` [MARINACARBOLINE D], for which the IC50 in the test on SMMC-7721 was > 50 µM; in the test with DU-145 it was > 50 µM; with Plasmodium falciparum [1], 5.39 µM; in the test with MCF7, > 50 µM; in the test with A549, > 50 µM; in the test on MDA-MB-231, > 50 µM. In addition, the IC50 in the test on SW1990 was > 50 µM; with HeLa it was > 50 µM; with Plasmodium falciparum [2], 3.59 µM; with NCI-H460, > 50 µM.

`C=CC(C)(C)c1ccc2c3c(c[nH]c13)C[C@@H](CO)NC(=O)[C@H]([C@@H](C)CC)N2`: the IC50 in the test on SMMC-7721 is > 50 µM; in the test on DU-145, > 50 µM; in the test with Plasmodium falciparum [1], 20.8 µM; with MCF7 it was > 50 µM; in the test on A549, > 50 µM; in the test with MDA-MB-231 it was > 50 µM. Besides, the half-inhibitory concentration (IC50) in the test with SW1990 is > 50 µM; in the test with HeLa, > 50 µM; in the test with Plasmodium falciparum [2], 18.7 µM; in the test with NCI-H460, > 50 µM.

Take `CC(=O)c1nc(C(=O)NCCc2ccc(O)cc2)cc2c1[nH]c1ccccc12`: the IC50 was > 50 µM in the test on SMMC-7721; > 50 µM in the test on DU-145; 16.6 µM in the test with Plasmodium falciparum [1]; > 50 µM in the test with MCF7; > 50 µM in the test with A549; > 50 µM in the test with MDA-MB-231. Besides, the IC50 was > 50 µM in the test on SW1990, > 50 µM in the test with HeLa, 15.6 µM in the test on Plasmodium falciparum [2] and > 50 µM in the test on NCI-H460.

As for `CC(=O)c1nccc2c1[nH]c1ccccc12`, the IC50 in the test on SMMC-7721, with DU-145, in the test on MCF7, in the test on A549, in the test on MDA-MB-231 and with SW1990 was > 50 µM each time. In addition, the IC50 in the test on HeLa and in the test on NCI-H460 was > 50 µM throughout.

On to `CC(=O)c1nc(C(=O)NCCc2ccccc2)cc2c1[nH]c1ccccc12`, for which the IC50 in the test on SMMC-7721 was > 50 µM; with DU-145, > 50 µM; with Plasmodium falciparum [1] it was 3.09 µM; in the test with MCF7, > 50 µM; in the test on A549 it was > 50 µM; with MDA-MB-231, > 50 µM. Moreover, the IC50 in the test with SW1990 was > 50 µM; in the test with HeLa, > 50 µM; with Plasmodium falciparum [2], 3.38 µM; in the test with NCI-H460, > 50 µM.

For `C=CC(C)(C)c1ccc2c3c(c[nH]c13)C[C@@H](CO[C@@H]1O[C@@H](CO)[C@H](O)[C@@H](O)[C@@H]1O)NC(=O)[C@H]([C@@H](C)CC)N2C`, the IC50 is > 50 µM in the test on SMMC-7721; > 50 µM in the test with DU-145; 10.4 µM with Plasmodium falciparum [1]; > 50 µM with MCF7; > 50 µM in the test on A549; > 50 µM with MDA-MB-231. The IC50 with SW1990 is > 50 µM; with HeLa, > 50 µM; in the test with Plasmodium falciparum [2], 5.03 µM; in the test on NCI-H460, > 50 µM.

`C=CC(C)(C)c1ccc2c3c(c[nH]c13)C[C@@H](CO)NC(=O)[C@H](C(C)C)N2C` [PENDOLMYCIN]: the IC50 in the test with SMMC-7721, in the test with DU-145, with MCF7, in the test with A549, with MDA-MB-231 and in the test with SW1990 was > 50 µM throughout. Further, the IC50 in the test with HeLa and in the test on NCI-H460 was > 50 µM in each case.

Regarding `COc1ccc(CCNC(=O)c2cc3c([nH]c4ccccc43)c(C(C)=O)n2)cc1` [MARINACARBOLINE A], the IC50 in the test on SMMC-7721 was > 50 µM; in the test with DU-145, > 50 µM; with Plasmodium falciparum [1], 36 µM; in the test with MCF7, > 50 µM; in the test on A549, > 50 µM; in the test on MDA-MB-231, > 50 µM. Besides, the IC50 is > 50 µM in the test on SW1990, > 50 µM in the test on HeLa, 1.92 µM with Plasmodium falciparum [2] and > 50 µM with NCI-H460.

In the case of `C=CC(C)(C)c1ccc2c3c(c[nH]c13)C[C@@H](CO)NC(=O)[C@H]([C@@H](C)CC)N2C` [METHYLPENDOLMYCIN], the IC50 in the test with SMMC-7721, with DU-145, in the test with MCF7, in the test with A549, in the test on MDA-MB-231 and in the test on SW1990 was > 50 µM each time. The half-inhibitory concentration (IC50) in the test on HeLa and with NCI-H460 was > 50 µM each time.
